A short description of data set [1]: Cmin in albino guinea pig cage fluid at 3 mg/kg, ip administered as single dose measured after 12 hrs. Type of data set: ADME, organism-based, Cavia porcellus. Details: dose 3 mg/kg, route intraperitoneal. The following applies: read-out: Cmin. The procedure, abridged: (§1)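 Noninfected cage-bearing guinea pigs given one ip dose. Cage fluid aspirated over 12 h, mixed with EDTA and centrifuged. Levels measured in triplicate by agar diffusion bioassay with S. pneumoniae ATCC 49619 indicator (detection limit 0.0005 μg/ml). Cmin taken 12 h post-dose; means ± SD from 12 aspirates.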

The nature of data set [2]: Cmin in albino guinea pig cage fluid at 12.5 mg/kg, ip administered as single dose measured after 12 hrs. Type of data set: ADME, organism-based, Cavia porcellus. Details: dose 12.5 mg/kg, route intraperitoneal. The note with it: read-out: Cmin. The gist of the method:
(§2)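 Noninfected guinea pigs with subcutaneous tissue cages received ip dosing, either a single dose or every 12 h for 4 days (multiple-dose values taken on day 4). Cage fluid was aspirated over 12 h, mixed with EDTA, centrifuged and stored at −20°C. Drug levels were measured by agar diffusion bioassay. Cmin was taken 12 h after dosing. Values are means ± SD from 12 aspirates.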

Data set [3] is described as follows: Cmax in albino guinea pig cage fluid at 12.5 mg/kg, ip administered every 12 hrs for 4 days. Type of data set: ADME, organism-based, Cavia porcellus, Interstitial fluid. Details: dose 12.5 mg/kg, route intraperitoneal. The procedure, abridged: as §2
A short description of data set [4]: Ratio of peak drug level in albino guinea pig cage fluid at 12.5 mg/kg, ip to MIC for Staphylococcus aureus ATCC 29213. The class given is functional. The following applies: route intraperitoneal. The gist of the method:
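The peak cage-fluid concentration after a single ip dose was divided by the MIC. MIC was determined by macrotube dilution in cation-adjusted Mueller-Hinton broth with an inoculum of 5 × 10^5 CFU/ml, read visually as the lowest concentration with no growth. Tests were run in triplicate and the median reported.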

The nature of data set [5]: Cmax in albino guinea pig cage fluid at 3 mg/kg, ip administered as single dose. Details: dose 3 mg/kg, route intraperitoneal. Type of data set: ADME, organism-based, Cavia porcellus, Interstitial fluid. The gist of the method: as §1
The test system of data set [6] is Staphylococcus aureus. The data set is described as follows: Antibacterial activity against Staphylococcus aureus ATCC 29213 assessed as logarithmic-growth-phase minimal bactericidal concentration after 24 hrs by macrotube dilution method. The following applies: ATCC 29213, 24 h. The class given is functional. The procedure, abridged: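 MBClog: cation-adjusted Mueller-Hinton broth, macrotube dilution, inoculum 5 × 10^5 CFU/ml taken from overnight culture; lowest concentration cutting initial count by >99.9% (3 log10 CFU/ml) after 24 h incubation. Run in triplicate, median reported.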

The test system of data set [7] is Staphylococcus aureus. Description: Antibacterial activity against Staphylococcus aureus ATCC 29213 infected albino guinea pig tissue-cage infection model assessed as infection cure rate at 3 mg/kg, ip administered every 12 hrs for 4 days. Type of data set: functional. The following applies: route intraperitoneal. The procedure, abridged: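 Guinea pig subcutaneous Teflon tissue-cage model infected with 2 × 10^4 CFU S. aureus. Drug given ip every 12 h for 4 days from 24 h post-infection. Cages removed on day 9, vortexed in 10 ml TSB, incubated 24 h at 37°C and plated on sheep blood agar. Cure rate = fraction of cages with no growth; ≥12 cages per regimen.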

Data set [8] concerns Staphylococcus aureus. Description: Ratio of MBC for Staphylococcus aureus ATCC 29213 during stationary-growth phase to logarithmic-growth phase.
The subject of data set [9] is Staphylococcus aureus. The data set is described as follows: Antibacterial activity against Staphylococcus aureus ATCC 29213 infected albino guinea pig tissue-cage infection model assessed as infection cure rate at 12.5 mg/kg, ip administered every 12 hrs for 4 days. The class given is functional. The following applies: route intraperitoneal. The procedure, abridged: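 Guinea pig tissue-cage S. aureus infection (2 × 10^4 CFU per cage), treated ip every 12 h for 4 days, starting 24 h after inoculation. Cages were explanted 5 days after treatment ended, vortexed in 10 ml TSB and incubated at 37°C. After 24 h, 50 μl was plated on sheep blood agar. Cure rate is the fraction of cages with no growth; at least 12 cages per regimen.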

Data set [10] relates to Staphylococcus aureus. Description: Antibacterial activity against Staphylococcus aureus ATCC 29213 by macrotube dilution method. The class given is functional. The gist of the method:
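S. aureus from overnight culture, inoculum 5 × 10^5 CFU/ml, in cation-adjusted Mueller-Hinton broth; twofold? no—serial drug dilutions (tips changed each dilution) per CLSI macrotube method. MIC = lowest concentration with no visible growth. Run in triplicate, median reported.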

For data set [11], the system named is Staphylococcus aureus. Description: Antibacterial activity against Staphylococcus aureus ATCC 29213 assessed as stationary-growth-phase minimal bactericidal concentration after 24 hrs by macrotube dilution method. Type of data set: functional. The note with it: ATCC 29213, 24 h.
Data set [12] concerns Staphylococcus aureus. Description: Antibacterial activity against Staphylococcus aureus ATCC 29213 infected albino guinea pig tissue-cage infection model assessed as bacterial count at 12 mg/kg, ip administered every 12 hrs for 4 days measured during treatment period. The class given is functional. The note with it: route intraperitoneal. The gist of the method: (§3)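 Male albino guinea pigs (640–800 g) carrying four subcutaneous Teflon tissue cages; cages inoculated with 2 × 10^4 CFU S. aureus. Drug given ip in saline (5 ml total) every 12 h for 4 days, starting 24 h post-infection. Cage-fluid log10 CFU/ml measured on day 1 (baseline), day 4 before last dose (during treatment), and day 9 (5 days after treatment). ≥12 cages (3 animals) per regimen; mean reported.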

Data set [13] has as its system Staphylococcus aureus. Description: Antibacterial activity against Staphylococcus aureus ATCC 29213 infected albino guinea pig tissue-cage infection model assessed as bacterial count at 12 mg/kg, ip administered every 12 hrs for 4 days measured after treatment period. Type of data set: functional. The following applies: route intraperitoneal. The procedure, abridged: as §3

The nature of data set [14]: Ratio of peak drug level in albino guinea pig cage fluid at 12.5 mg/kg, ip to MBC for Staphylococcus aureus ATCC 29213 during stationary-growth phase. The following applies: route intraperitoneal.
Data set [15] can be described thus: Cmax in albino guinea pig cage fluid at 12.5 mg/kg, ip administered as single dose. Type of data set: ADME, organism-based, Cavia porcellus, Interstitial fluid. Details: dose 12.5 mg/kg, route intraperitoneal. The gist of the method:
as §2

The nature of a further data set: in vivo. The note with it: guinea pig, cage fluid, ip, 5 mg/kg.
Data set [16] in a line: Cmin in albino guinea pig cage fluid at 5 mg/kg, ip administered as single dose measured after 12 hrs. The class given is ADME, organism-based, Cavia porcellus. Details: dose 5 mg/kg, route intraperitoneal. The following applies: read-out: Cmin. The gist of the method: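 Single ip dose to noninfected cage-bearing guinea pigs. Cage fluid EDTA-treated and centrifuged, then assayed with E. coli V6311/65 bioassay (detection limit 0.01 μg/ml). Trough measured 12 h after dosing; means ± SD from 12 aspirates.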

Data set [17] concerns Staphylococcus aureus. The data set is described as follows: Antibacterial activity against Staphylococcus aureus ATCC 29213 infected albino guinea pig tissue-cage infection model assessed as bacterial count at 12.5 mg/kg, ip administered every 12 hrs after 4 days. The class given is functional. The note with it: route intraperitoneal. The gist of the method: (§4)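 Male albino guinea pigs (640 to 800 g) carried four subcutaneous perforated Teflon cages. After two weeks, sterility was confirmed and each cage was inoculated percutaneously with 2 × 10^4 CFU S. aureus in 200 μl. Treatment began 24 h later: ip every 12 h for 4 days (8 doses). Quantitative cage-fluid cultures were taken on day 1, before the last dose (day 4) and 5 days after treatment (day 9). At least 12 cages (3 animals) per regimen.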

For data set [18], the system named is Staphylococcus aureus. The data set is described as follows: Antibacterial activity against Staphylococcus aureus ATCC 29213 infected albino guinea pig tissue-cage infection model assessed as bacterial count at 12.5 mg/kg, ip administered every 12 hrs after 5 days. The class given is functional. The following applies: route intraperitoneal. The procedure, abridged: as §4

Converted amounts (≈) assume the structure as drawn.

As for `CO[C@H]1/C=C/O[C@@]2(C)Oc3c(C)c(O)c4c(=O)c(c5oc6cc(N7CCN(C)CC7)cc(O)c6nc-5c4c3C2=O)NC(=O)/C(C)=C\C=C\[C@H](C)[C@H](O)[C@@H](C)[C@@H](O)[C@@H](C)[C@H](O)[C@@H]1C`, the concentration at 12 h in data set [1] stood at 40 ng/mL; in data set [2], 140 ng/mL. In addition, the Cmax (commonly the highest concentration seen after dosing) was found to be 820 ng/mL in data set [3], 110 ng/mL in data set [5] and 1130 ng/mL in [15]. For the same compound, the figures for the Ratio (in data set [4]; in the data set with Staphylococcus aureus [8]; in data set [14]) were 1130, 31.3 and 4.52, respectively. For the same compound, the MBC (commonly the smallest concentration meeting the test's criterion for killing) in the data set with Staphylococcus aureus [6] was 0.008 µg/mL (≈ 0.00934 µM); with Staphylococcus aureus [11], 0.25 µg/mL (≈ 0.292 µM). For the same compound, the Activity in the data set on Staphylococcus aureus [7] is listed as 8%; in the data set with Staphylococcus aureus [9] it was 58%. Also, the MIC (commonly the smallest concentration in the dilution series that meets the test's criterion for growth inhibition) with Staphylococcus aureus [10] was determined as 0.001 µg/mL (≈ 0.00117 µM). In addition, the values for the log10CFU/ml with Staphylococcus aureus [12] and in the data set on Staphylococcus aureus [13] were 3.24 and 1.57, respectively.
Consider `C[C@H]1COc2c(N3CCN(C)CC3)c(F)cc3c(=O)c(C(=O)O)cn1c23.C[C@H]1COc2c(N3CCN(C)CC3)c(F)cc3c(=O)c(C(=O)O)cn1c23.O` [LEVOFLOXACIN], for which the MBC came out at 0.32 µg/mL in the data set on Staphylococcus aureus [6] and 40 µg/mL with Staphylococcus aureus [11]. Besides, the Ratio with Staphylococcus aureus [8] came to 125. For the same compound, in the data set with Staphylococcus aureus [10], the MIC worked out at 0.16 µg/mL. In “in vivo”, this compound had a Cmax of 970 ng/mL. Also, the concentration at 12 h in data set [16] stood at 10 ng/mL.
`CO[C@H]1/C=C/O[C@@]2(C)Oc3c(C)c(O)c4c(O)c(c(/C=N/N5CCN(C)CC5)c(O)c4c3C2=O)NC(=O)/C(C)=C\C=C\[C@H](C)[C@H](O)[C@@H](C)[C@@H](O)[C@@H](C)[C@H](OC(C)=O)[C@@H]1C` [RIFAMPIN]: the concentration at 12 h in data set [2] was determined as 140 ng/mL. Further, the peak level in data set [3] (Cmax) was 610 ng/mL. In addition, the minimal bactericidal concentration (MBC) is 0.8 µg/mL (≈ 0.972 µM) with Staphylococcus aureus [6] and 3.6 µg/mL (≈ 4.37 µM) in the data set on Staphylococcus aureus [11]. Moreover, the log10CFU/ml was determined as 3.68 with Staphylococcus aureus [17] and 1.43 in the data set with Staphylococcus aureus [18]. Besides, the Activity in the data set on Staphylococcus aureus [9] was found to be 46%. In the data set with Staphylococcus aureus [10], this compound yielded an MIC of 0.016 µg/mL (≈ 0.0194 µM).
